Results of several laboratories.
Each line is one published result; the experiments were not run side by side.
Target: Macrophage-stimulating protein receptor (MST1R, Homo sapiens, UniProt Q04912)

SMILES | test | setting | measurement | value
Clc1ccc(Nc2nnc(Cc3ccncc3)c3ccccc23)cc1 | cell-free assay | 0.5 µM | remaining signal | 91.6%
Cc1ccc(C(=O)Nc2ccc(CN3CCN(C)CC3)c(C(F)(F)F)c2)cc1C#Cc1cnc2cccnn12 | cell-free assay | 23.5 nM | remaining signal | 100%
CCN(CC)CCNC(=O)c1c(C)[nH]c(/C=C2\C(=O)Nc3ccc(F)cc32)c1C | enzyme activity, inhibitor | 0.1 µM | remaining activity | 97%
O=c1nc(-c2ccccn2)sc2ccccc12 | cell-free assay, competition with immobilised ligand | 1 µM | remaining binding | 100%
CCCOc1ccc(OC)c(F)c1C(=O)c1ccc(C(=O)N[C@@H]2CNC[C@H]2NC(=O)c2ccc3[nH]ncc3c2)cc1 | enzyme activity, inhibitor | 10 µM | remaining activity | 64%
Cc1ccc(Nc2nccc(N(C)c3ccc4c(C)n(C)nc4c3)n2)cc1S(N)(=O)=O | cell-free assay | 10 µM | inhibition | -4%
CC(C)(C)c1nc2c(s1)c1nc(N)ncc1c1ccc(NS(=O)(=O)c3c(F)cccc3F)c(F)c12 | enzyme activity, inhibitor, radiometric | 1 µM | remaining activity | 116%
CCc1ccccc1C(=O)Nc1n[nH]c2c(C)c(F)c(C3C(C#N)=C(C)N(C)C(C)=C3C#N)cc12 | cell-free assay, competition with immobilised ligand | 1 µM | remaining binding | 100%
CN1CC(Oc2cnc(C#N)cc2-c2ccn3nc(NC(=O)C4CC4)cc3c2)C1 | enzyme activity, inhibitor | 1 µM | inhibition | 5%
O=C(NS(=O)(=O)c1ccc(NCC2CCOCC2)c([N+](=O)[O-])c1)c1ccc(N2CCN(Cc3ccc(C(F)(F)F)cc3-c3ccc(Cl)cc3)CC2)cc1Oc1cnc2[nH]ccc2c1 | cell-free assay, competition with immobilised ligand | 1 µM | remaining binding | 96%
Cc1[nH]c(/C=C2\C(=O)Nc3ccc(F)cc32)c(C)c1C(=O)N[C@H]1CCN(C(=O)N(C)C)C1 | enzyme activity, inhibitor | 1 µM | remaining activity | 96%
Cn1nc(C(F)(F)F)cc1-c1cnc(N2CCc3cc(S(=O)(=O)Nc4c(F)cc(Cl)cc4F)cc(N4CCCC4=O)c32)nc1 | cell-free assay, competition with immobilised ligand | 1 µM | remaining binding | 100%
N#CCCc1ccc2c(c1)-c1[nH]c3ccc([N+](=O)[O-])cc3c1CC(=O)N2 | cell-free assay | 0.5 µM | remaining signal | 107%
CNC(=O)c1cc(Oc2ccc(NC(=O)Nc3ccc(Cl)c(C(F)(F)F)c3)cc2)ccn1 | cell-free assay | 0.3 µM | inhibition | -10%
CC(=O)c1c(NS(C)(=O)=O)c2cc(-c3ccc(Cl)cc3)c(-c3ccc(Cl)cc3Cl)nc2n(C)c1=O | cell-free assay, competition with immobilised ligand | 1 µM | remaining binding | 88%
CCCS(=O)(=O)Nc1ccc(F)c(C(=O)c2c[nH]c3ncc(-c4ccc(Cl)cc4)cc23)c1F | enzyme activity, inhibitor | 1 µM | inhibition | < 10%
CCN(CC)c1ccc(C2=NNC(=O)CC2C)cc1[N+](=O)[O-] (stereo not shown) | enzyme activity, inhibitor | 10 µM | remaining activity | 106%
COc1cccc2c(NCc3ccccc3)nc(-n3c(N)nc4ccccc43)nc12 | target engagement in cells, inhibitor, chemoproteomics | 20 mM | inhibition | -13.2%
CNCc1ccccc1-c1csc([C@@H](C)Nc2nc(C)nc3cc(OC)c(OC)cc23)c1 | cell-free assay, competition with immobilised ligand | 1 µM | remaining binding | 100%
O=C(Nc1cnn(-c2csc(C(=O)NC3COC3)c2)c1)Nc1c(F)cccc1Cl | enzyme activity, inhibitor | 5 µM | remaining activity | 100%
CCN(CC)CCNC(=O)c1c(C)[nH]c(/C=C2\C(=O)Nc3ccc(F)cc32)c1C | cell-free assay | 10 µM | inhibition | -1%
O=C1Nc2ccc(Cl)cc2C1=Cc1cc(Cl)c(O)c(Cl)c1 | cell-free assay | 0.5 µM | remaining signal | 94.8%
COc1cc2ncnc(Nc3ccc(Oc4ccccc4)c(C)c3C)c2cc1OC | enzyme activity, inhibitor | 1 µM | inhibition | -3%
CNC(=O)c1cc2c(Oc3ccc(NC(=O)C4(C(=O)Nc5ccc(F)cc5)CC4)cc3)ccnc2cc1OC | enzyme activity, inhibitor, radiometric | 1 µM | inhibition | 90%
Cc1noc([C@H]2C[C@@H](c3ccc(C(F)(F)F)cc3)CN(C(=O)N3CCS(=O)(=O)C3)C2)n1 | cell-free assay, competition with immobilised ligand | 1 µM | remaining binding | 100%
CC/C(=N\NC(=O)NCc1cccc(O)c1)c1ccc(O)c(C)c1O | enzyme activity, inhibitor | 0.1 µM | inhibition | -1.5%
O=C(N1CCS(=O)(=O)CC1)N1C[C@H](c2ccc(OC(F)(F)F)cc2)C[C@H](c2nc(C3CC3)no2)C1 | cell-free assay, competition with immobilised ligand | 1 µM | remaining binding | 100%
Cc1cnc(NC2CCOCC2)nc1-n1cnc(C(=O)NC(CN)c2cc(F)cc(Cl)c2)c1 (stereo not shown) | enzyme activity, inhibitor, radiometric | 1 µM | remaining activity | 107%
